Measurements taken from ChEMBL document CHEMBL1649231, “In vitro activities of panduratin A against clinical Staphylococcus strains” (2009).
In brackets after ≈: the same amount, converted by molar mass.

Assays:
Format in all cases: functional
Staphylococcus aureus [1] = experiment: Antimicrobial activity against methicillin-resistant Staphylococcus aureus after 24 hrs by broth microdilution method
How it was run: (§1)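 Clinical isolates came from blood, body fluids, genital secretions, pus or sputum, identified conventionally or by Vitek. MICs were run by CLSI M7-A6 broth microdilution in Mueller-Hinton broth with 5 × 10^5 CFU/ml inoculum. Agents were twofold serially diluted, starting from 10% DMSO. Drug-free and uninoculated controls were included. Plates were incubated aerobically at 37°C for 24 h; MIC is the lowest concentration giving no visible growth.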

[2] = test system: Staphylococcus haemolyticus; experiment: Antimicrobial activity against methicillin-resistant coagulase-negative Staphylococcus haemolyticus assessed as resistant isolates after 24 hrs by broth microdilution method
[3] = test system: Staphylococcus haemolyticus; experiment: Antimicrobial activity against methicillin-resistant coagulase-negative Staphylococcus haemolyticus after 24 hrs by broth microdilution method; how it was run: as §1
[4] = test system: Staphylococcus epidermidis; experiment: Antimicrobial activity against methicillin-resistant coagulase-negative Staphylococcus epidermidis assessed as resistant isolates after 24 hrs by broth microdilution method
[5] = test system: Staphylococcus epidermidis; experiment: Antimicrobial activity against methicillin-resistant coagulase-negative Staphylococcus epidermidis assessed as susceptible isolates after 24 hrs by broth microdilution method
Staphylococcus hominis [6] = experiment: Bactericidal activity against methicillin-resistant coagulase-negative Staphylococcus hominis after 24 hrs by plate counting method; settings: for MBC: Staphylococcus hominis, 24 h
Staphylococcus aureus [7] = experiment: Bactericidal activity against methicillin-susceptible Staphylococcus aureus after 24 hrs by plate counting method; settings: for MBC: Staphylococcus aureus, 24 h
How it was run: (§2)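 Clinical staphylococcal isolates from patient body fluids, blood, genital secretions, pus or sputum; species by conventional methods or Vitek. Twofold dilutions in Mueller-Hinton broth, inoculum 5 × 10^5 CFU/ml, 37°C aerobic 24 h (CLSI M7-A6 microdilution). About 100 μl from each well without visible growth spread on MHA; 37°C 24 h. MBC = lowest concentration giving no growth on agar.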

Staphylococcus hominis [8] = experiment: Antimicrobial activity against methicillin-resistant coagulase-negative Staphylococcus hominis after 24 hrs by broth microdilution method; how it was run: as §1
Staphylococcus aureus [9] = experiment: Antimicrobial activity against methicillin-susceptible Staphylococcus aureus assessed as susceptible isolates after 24 hrs by broth microdilution method
Staphylococcus aureus [10] = experiment: Antimicrobial activity against methicillin-resistant Staphylococcus aureus assessed as susceptible isolates after 24 hrs by broth microdilution method
Mammaliicoccus sciuri [11] = experiment: Antimicrobial activity against methicillin-resistant coagulase-negative Staphylococcus sciuri assessed as susceptible isolates after 24 hrs by broth microdilution method
Mammaliicoccus sciuri [12] = experiment: Antimicrobial activity against methicillin-resistant coagulase-negative Staphylococcus sciuri assessed as resistant isolates after 24 hrs by broth microdilution method
Staphylococcus hominis [13] = experiment: Antimicrobial activity against methicillin-susceptible coagulase-negative Staphylococcus hominis after 24 hrs by broth microdilution method; how it was run: as §1
Staphylococcus hominis [14] = experiment: Antimicrobial activity against methicillin-susceptible coagulase-negative Staphylococcus hominis assessed as susceptible isolates after 24 hrs by broth microdilution method
[15] = test system: Staphylococcus epidermidis; experiment: Antimicrobial activity against methicillin-susceptible coagulase-negative Staphylococcus epidermidis after 24 hrs by broth microdilution method; how it was run: as §1
Staphylococcus simulans = experiment: Bactericidal activity against methicillin-susceptible coagulase-negative Staphylococcus simulans after 24 hrs by plate counting method; settings: for MBC: Staphylococcus simulans, 24 h; how it was run: as §2
Staphylococcus aureus [16] = experiment: Antimicrobial activity against methicillin-resistant Staphylococcus aureus assessed as intermediate resistant isolates after 24 hrs by broth microdilution method
Staphylococcus aureus [17] = experiment: Antimicrobial activity against methicillin-susceptible Staphylococcus aureus assessed as intermediate resistant isolates after 24 hrs by broth microdilution method
[18] = test system: Staphylococcus haemolyticus; experiment: Antimicrobial activity against methicillin-resistant coagulase-negative Staphylococcus haemolyticus assessed as intermediate resistant isolates after 24 hrs by broth microdilution method
Staphylococcus hominis [19] = experiment: Antimicrobial activity against methicillin-resistant coagulase-negative Staphylococcus hominis assessed as intermediate resistant isolates after 24 hrs by broth microdilution method

Compound | MIC50 (Staphylococcus aureus [1]) [µg/mL] | MIC90 (Staphylococcus aureus [1]) [µg/mL] | Activity [2] [%] | MIC50 [3] [µg/mL] | MIC90 [3] [µg/mL] | Activity [4] [%] | Activity [5] [%] | MBC50 (Staphylococcus hominis [6]) [µg/mL] | MBC (Staphylococcus hominis [6]) [µg/mL] | MBC50 (Staphylococcus aureus [7]) [µg/mL] | MBC (Staphylococcus aureus [7]) [µg/mL] | MIC50 (Staphylococcus hominis [8]) [µg/mL] | MIC90 (Staphylococcus hominis [8]) [µg/mL] | Activity (Staphylococcus aureus [9]) [%] | Activity (Staphylococcus aureus [10]) [%] | Activity (Mammaliicoccus sciuri [11]) [%] | Activity (Mammaliicoccus sciuri [12]) [%] | MIC (Staphylococcus hominis [13]) [µg/mL] | MIC50 (Staphylococcus hominis [13]) [µg/mL] | MIC90 (Staphylococcus hominis [13]) [µg/mL] | also measured
CC[C@H]1OC(=O)[C@H](C)[C@@H](O[C@H]2C[C@@](C)(OC)[C@@H](O)[C@H](C)O2)[C@H](C)[C@@H](O[C@@H]2O[C@H](C)C[C@H](N(C)C)[C@H]2O)[C@](C)(O)C[C@@H](C)C(=O)[C@H](C)[C@@H](O)[C@]1(C)O [ERYTHROMYCIN] | 32 (≈ 43.6 µM) | 64 (≈ 87.2 µM) | 74 | 16 (≈ 21.8 µM) | 32 (≈ 43.6 µM) | 74 | 11 | 32 (≈ 43.6 µM) | 1 (≈ 1.36 µM) | 4 (≈ 5.45 µM) | 1 (≈ 1.36 µM) | 16 (≈ 21.8 µM) | 32 (≈ 43.6 µM) | 56 | 0 | 15 | 74 | 0.5 (≈ 0.681 µM) | 0.5 (≈ 0.681 µM) | 16 (≈ 21.8 µM) | Activity (Staphylococcus hominis [14]): 50%; MIC [15]: 0.5 µg/mL (≈ 0.681 µM); MIC50 [15]: 0.5 µg/mL (≈ 0.681 µM); MIC90 [15]: 16 µg/mL (≈ 21.8 µM); MBC50 (Staphylococcus simulans): 2 µg/mL (≈ 2.73 µM); MBC (Staphylococcus simulans): 1 µg/mL (≈ 1.36 µM); Activity (Staphylococcus aureus [16]): 0%; Activity (Staphylococcus aureus [17]): 4%; Activity [18]: 15%; Activity (Staphylococcus hominis [19]): 15%
C[C@H]1COc2c(N3CCN(C)CC3)c(F)cc3c(=O)c(C(=O)O)cn1c23.C[C@H]1COc2c(N3CCN(C)CC3)c(F)cc3c(=O)c(C(=O)O)cn1c23.O [LEVOFLOXACIN] | 8 | 128 | 59 | 0.25 | 4 | 59 | 26 | 4 | 0.5 | 1 | 0.125 | 0.25 | 4 | 81 | 18 | 15 | 59 | 0.25 | 0.25 | 0.5 | MIC [3]: 0.25 µg/mL; MBC90 (Staphylococcus hominis [6]): 16 µg/mL; MBC90 (Staphylococcus aureus [7]): 8 µg/mL; MIC (Staphylococcus hominis [8]): 0.25 µg/mL; Activity (Staphylococcus hominis [14]): 96%; MIC [15]: 0.25 µg/mL; MIC50 [15]: 0.25 µg/mL; MIC90 [15]: 0.5 µg/mL; MBC50 (Staphylococcus simulans): 1 µg/mL; MBC90 (Staphylococcus simulans): 4 µg/mL; MBC (Staphylococcus simulans): 0.5 µg/mL; Activity (Staphylococcus aureus [16]): 0%; Activity (Staphylococcus aureus [17]): 4%; Activity [18]: 15%; Activity (Staphylococcus hominis [19]): 15%
